According to ChEMBL document CHEMBL4130343, “Design, synthesis, and evaluation of benzofuran derivatives as novel anti-pancreatic carcinoma agents via interfering the hypoxia environment by targeting HIF-1α pathway” (Eur J Med Chem, 2017):
pIC50: −log10 of the molar value. In brackets after ≈: the same amount, converted by molar mass. Activity calls are given as the source filed them. No cut-off for these calls is given here.

Experiments:
[1] = Cmax in rat at 10 mg/kg, iv after 0.083 to 24 hrs by LC-MS/MS method; type: ADME, organism-based; design: dose 10 mg/kg, route intravenous; conditions: in vivo
[2] = Bioavailability in rat at 10 mg/kg, ip after 0.083 to 24 hrs by LC-MS/MS method; type: ADME, organism-based; conditions: in vivo
PANC-1 [3] = experiment: Induction of apoptosis in human PANC1 cells assessed as late apoptotic cells at 2 uM after 24 hrs by annexin V/propidium iodide staining-based flow cytometric method (reference value: 2.65%); type: functional
PANC-1 [4] = experiment: Induction of apoptosis in human PANC1 cells assessed as viable cells at 2 uM after 24 hrs by annexin V/propidium iodide staining-based flow cytometric method (reference value: 89.5%); type: functional; conditions: PANC-1, 24 h, read-out: Activity
PANC-1 [5] = experiment: Induction of apoptosis in human PANC1 cells assessed as early apoptotic cells at 2 uM after 24 hrs by annexin V/propidium iodide staining-based flow cytometric method (reference value: 7.25%); type: functional
PANC-1 [6] = experiment: Induction of apoptosis in human PANC1 assessed as increase in cleaved caspase-9 levels at 0.1 to 1 uM after 24 hrs by Western blot method; type: functional, cell-based
In short: (§1)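 PANC-1 cells were treated with graded compound concentrations for 24 h, then lysed. Proteins were separated by SDS-PAGE and blotted to PVDF. Blots were probed for PARP, cleaved PARP, caspase-3, cleaved caspase-3, caspase-9 and cleaved caspase-9, with GAPDH as loading control, and read by infrared imaging. Bands were quantified by densitometry as ratios normalized to GAPDH.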

[7] = Half life in rat at 10 mg/kg, ip after 0.083 to 24 hrs by LC-MS/MS method; type: ADME, organism-based; conditions: in vivo
[8] = Plasma concentration in rat at 10 mg/kg, iv after 36 hrs by LC-MS/MS method; type: ADME, organism-based
In short: (§2)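 Rats, n = 6 per group, each given a single 10 mg/kg dose. Blood was collected into heparinized tubes and centrifuged at 4 °C and 8000 rpm for 5 min. Plasma was analysed by LC–MS/MS.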

PANC-1 [9] = experiment: Induction of apoptosis in human PANC1 cells assessed as early apoptotic cells at 1 uM after 24 hrs by annexin V/propidium iodide staining-based flow cytometric method (reference value: 7.25%); type: functional
PANC-1 [10] = experiment: Induction of apoptosis in human PANC1 cells assessed as late apoptotic cells at 0.1 uM after 24 hrs by annexin V/propidium iodide staining-based flow cytometric method (reference value: 2.65%); type: functional
PANC-1 [11] = experiment: Antitumor activity against human PANC1 cells xenografted in nude mouse assessed as inhibition of tumor weight at 60 mg/kg, ip administered every 2 days for 21 days relative to vehicle-treated control; type: functional; conditions: PANC-1, ip
In short: (§3)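 Female nude mice received 1×10^7 PANC-1 cells subcutaneously in the right flank. After 4 weeks, mice bearing tumors averaging 100 mm³ were randomized into five groups. Dosing was 15, 30 or 60 mg/kg i.p. every two days for 21 days. Tumor volume = width² × length/2; tumors were weighed at sacrifice, and body weight was monitored.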

[12] = Plasma concentration in rat at 10 mg/kg, ip after 36 hrs by LC-MS/MS method; type: ADME, organism-based; in short: as §2
PANC-1 [13] = experiment: Induction of apoptosis in human PANC1 cells assessed as dead cells at 2 uM after 24 hrs by annexin V/propidium iodide staining-based flow cytometric method (reference value: 0.60%); type: functional
PANC-1 [14] = experiment: Induction of apoptosis in human PANC1 cells after 24 hrs by annexin V/propidium iodide staining-based flow cytometric method; type: functional, cell-based
HUVEC = experiment: Antiangiogenic activity in HUVEC assessed as inhibition of tube formation under hypoxia condition at 0.625 to 2.5 uM after 6 hrs by inverted microscopic method; conditions: Homo sapiens
Mus musculus [15] = experiment: Toxicity in nude mouse xenografted with human PANC1 cells assessed as effect on quality of life at 15 to 60 mg/kg, ip administered every 2 days for 21 days measured during compound dosing; type: organism-based; conditions: in vivo
In short: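 Female nude mice were implanted s.c. in the right flank with 1×10^7 PANC-1 cells. After 4 weeks, mice with tumours averaging 100 mm³ were randomized into five groups. They were dosed i.p. at 15, 30 or 60 mg/kg every two days for 21 days and monitored for toxicity, tumour growth and body weight.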

[16] = Intrinsic aqueous solubility of the compound; type: physicochemical; conditions: read-out: Intrinsic_solubility
In short: (§4)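 Intrinsic aqueous solubility and log D at pH 7.4 were measured on a pION Gemini Profiler.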

MDA-MB-231 = experiment: Antiproliferative activity against human MDA-MB-231 cells after 48 hrs by MTT assay; type: functional, cell-based; conditions: MDA-MB-231, 48 h
In short: (§5)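 Cells were seeded at 5×10^5 cells/mL overnight and exposed to graded compound concentrations for 48 h. MTT (5 mg/mL stock) was added for 4 h at 37 °C, and formazan was dissolved in DMSO. Absorbance was read at 570 nm. IC₅₀ was fitted from the curves; values are mean ± SD, n = 3.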

PANC-1 [17] = experiment: Induction of apoptosis in human PANC1 cells assessed as dead cells at 1 uM after 24 hrs by annexin V/propidium iodide staining-based flow cytometric method (reference value: 0.60%); type: functional
PANC-1 [18] = experiment: Induction of apoptosis in human PANC1 cells assessed as viable cells at 1 uM after 24 hrs by annexin V/propidium iodide staining-based flow cytometric method (reference value: 89.5%); type: functional; conditions: PANC-1, 24 h, read-out: Activity
Mus musculus [19] = experiment: Downregulation of CD31 expression in human PANC1 cells xenografted in nude mouse at 15 to 60 mg/kg, ip administered every 2 days for 21 days by immunohistochemical method; type: functional, organism-based
In short: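 Tumors came from the PANC-1 nude-mouse xenografts dosed at 15, 30 or 60 mg/kg i.p. every two days for 21 days. Tumor sections were stained immunohistochemically with antibodies against CD31, HIF-1α and VEGF.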

PANC-1 [20] = experiment: Induction of apoptosis in human PANC1 assessed as increase in cleaved caspase-3 levels at 0.1 to 1 uM after 24 hrs by Western blot method; type: functional, cell-based; in short: as §1
[21] = Oral bioavailability in rat at 10 mg/kg after 0.083 to 24 hrs by LC-MS/MS method; type: ADME, organism-based; conditions: in vivo
HCT-116 = experiment: Antiproliferative activity against p53-deficient human HCT116 cells after 48 hrs by MTT assay; type: functional, cell-based; conditions: HCT-116, 48 h; in short: as §5
[22] = Distribution co-efficient, log D of the compound at pH 7.4; type: physicochemical; conditions: buffer; in short: as §4
PANC-1 [23] = experiment: Antitumor activity against human PANC1 cells xenografted in nude mouse assessed as decrease in tumor volume at 15 to 60 mg/kg, ip administered every 2 days for 21 days; type: functional, organism-based; in short: as §3
[24] = target: Hypoxia-inducible factor 1-alpha (Homo sapiens) (UniProt Q16665); experiment: Inhibition of HIF-1alpha in human PANC1 cells assessed as downregulation of VEGF mRNA levels under hypoxia condition after 24 hrs by qRT-PCR method; type: cell-based
Hypoxia-inducible factor 1-alpha (Homo sapiens), sequence (Q16665 whole entry, looked up): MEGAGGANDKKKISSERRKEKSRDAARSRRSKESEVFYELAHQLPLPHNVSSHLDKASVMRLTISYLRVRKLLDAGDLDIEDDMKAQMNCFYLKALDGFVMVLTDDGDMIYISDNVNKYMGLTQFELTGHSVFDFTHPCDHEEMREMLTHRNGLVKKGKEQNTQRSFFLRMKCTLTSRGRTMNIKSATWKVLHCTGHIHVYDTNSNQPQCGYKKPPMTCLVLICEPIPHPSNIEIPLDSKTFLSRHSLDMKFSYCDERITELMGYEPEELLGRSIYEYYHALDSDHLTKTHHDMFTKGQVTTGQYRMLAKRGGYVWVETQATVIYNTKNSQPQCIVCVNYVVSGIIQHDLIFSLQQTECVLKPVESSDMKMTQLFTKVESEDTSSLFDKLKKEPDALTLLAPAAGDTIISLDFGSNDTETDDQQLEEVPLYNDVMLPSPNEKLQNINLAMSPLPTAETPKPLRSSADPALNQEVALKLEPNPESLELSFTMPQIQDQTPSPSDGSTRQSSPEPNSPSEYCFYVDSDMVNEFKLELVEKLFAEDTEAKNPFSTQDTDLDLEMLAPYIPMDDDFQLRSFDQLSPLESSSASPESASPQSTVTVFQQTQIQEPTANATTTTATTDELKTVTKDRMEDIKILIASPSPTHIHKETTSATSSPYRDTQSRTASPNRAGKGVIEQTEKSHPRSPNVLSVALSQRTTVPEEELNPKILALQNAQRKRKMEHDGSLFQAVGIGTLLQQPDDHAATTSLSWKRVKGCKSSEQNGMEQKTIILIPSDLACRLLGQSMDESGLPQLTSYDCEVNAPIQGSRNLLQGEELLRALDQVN
In short: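 PANC-1 cells were exposed to hypoxia (1% O₂, 94% N₂, 5% CO₂, 37 °C) for 24 h with compound treatment. VEGF mRNA was measured by real-time qRT-PCR.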

[25] = target: Hypoxia-inducible factor 1-alpha (Homo sapiens) (UniProt Q16665); experiment: Inhibition of HIF-1alpha (unknown origin) expressed in HEK293 cells under hypoxia condition after 24 hrs by luciferase reporter gene assay; type: cell-based
In short: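 HEK293 cells were co-transfected with HRE-luciferase and pRL-SV40 plasmids for 6 h. Cells were then treated with compound under hypoxia (1% O₂, 94% N₂, 5% CO₂, 37 °C) for 24 h. Activity was read by dual-luciferase assay on a luminometer.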

Cc1c(C(=O)NC2CCN(C)CC2)oc2ccc(N(Cc3ccc(Br)cc3)S(=O)(=O)c3ccc(Br)cc3)cc12
Cmax [1]: 3100 ng/mL | bioavailability [2]: 86.1% | Activity (PANC-1 [3]): 51.15% | viability at 2 µM (PANC-1 [4]): 44.7% | Activity (PANC-1 [5]): 3.7% | Activity (PANC-1 [6]): Active | half-life [7]: 7.09 h | concentration at 36 h [8]: > 10 ng/mL | Activity (PANC-1 [9]): 3.55% | Activity (PANC-1 [10]): 9.3% | inhibition in vivo at 60 mg/kg (PANC-1 [11]): 75.8% | concentration at 36 h [12]: > 10 ng/mL | Activity (PANC-1 [13]): 0.45% | Activity (PANC-1 [14]): Dose-dependent effect | inhibition (HUVEC): Active | Activity (Mus musculus [15]): Non-Toxic | solubility [16]: 30.2 µg/mL (≈ 44.7 µM) | pIC50 (MDA-MB-231): 5.72 | Activity (PANC-1 [17]): 0.2% | viability at 1 µM (PANC-1 [18]): 50.6% | Activity (Mus musculus [19]): Active | Activity (PANC-1 [20]): Active | bioavailability [21]: 15% | pIC50 (HCT-116): 5.79 | logD [22]: 3.15 | Activity (PANC-1 [23]): Active | inhibition [24]: Dose-dependent effect | inhibition [25]: Dose-dependent effect
